Results: PubChem BioAssay AID651783 (The Scripps Research Institute Molecular Screening Center, 2012)
About 2,000 (83%) of roughly 2,400 compounds were called active. The set was probably picked from earlier hits. These entries were drawn from the full list. Values without a mark were called inactive.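 How the source made its calls: active means activation above a cutoff set at the run's mean compound activation plus 3 SD (cut at about 39% in these data); inactive means the rest.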

molecular target: Trace amine-associated receptor 1 (Homo sapiens) (UniProt Q96RJ0); assay: human TAAR1 agonists, retest of hits, confirmation, Fluo-8 calcium fluorescence, CHO RD-HGA16 cells (AID 651783); conditions: CHO RD-HGA16 TAAR1, Fluo-8 calcium fluorescence; at 3 µM; active compounds read high; scaled: DMSO 0%, maximal phenethylamine 100%;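 further: promiscuous G-alpha-16 overexpression reroutes TAAR1 signalling from cAMP to calcium; peak fluorescence divided by basal pre-compound fluorescence per well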
Sequence (Q96RJ0 whole entry, looked up): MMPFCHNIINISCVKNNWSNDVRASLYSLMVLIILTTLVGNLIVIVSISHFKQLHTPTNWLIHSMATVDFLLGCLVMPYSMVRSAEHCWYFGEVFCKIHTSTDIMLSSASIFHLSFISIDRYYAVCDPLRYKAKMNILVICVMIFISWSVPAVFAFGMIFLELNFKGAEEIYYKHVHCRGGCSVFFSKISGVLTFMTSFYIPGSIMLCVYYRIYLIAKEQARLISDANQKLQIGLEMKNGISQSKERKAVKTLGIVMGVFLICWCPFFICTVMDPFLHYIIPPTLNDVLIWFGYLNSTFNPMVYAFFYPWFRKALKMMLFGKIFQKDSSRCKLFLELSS
In short: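 material = RD-HGA16 CHO cells co-expressing hTAAR1 and promiscuous Gα16 | dosing = 3 µM single dose | incubation = Fluo-8 dye loading 75 min 37 °C, then 30 min room temperature | measured by = kinetic Fluo-8 calcium fluorescence over 140 s after basal | read-out = % activation from max-to-basal fluorescence ratio, DMSO-to-PEA scaled | repeats = triplicate wells per compound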

Row | Compound | activation
1 | COc1ccc(Cl)cc1C(=O)NNC(=S)NC(=O)/C=C/c1ccco1 | 108% (active)
2 | O=[N+]([O-])c1cc(S(=O)(=O)NCCc2ccccn2)ccc1Cl | 76.4% (active)
3 | COc1ccc(OC)c(NC(=S)N2CCc3ccccc3C2)c1 | 87.5% (active)
4 | CCCOc1ccc(-c2c(C(=O)N/N=C/c3ccco3)nnn2-c2nonc2N)cc1 | 73.1% (active)
5 | Cc1ccccc1NC(=S)NC(=O)Cc1ccc(Cl)cc1 | 85.2% (active)
6 | CCc1ccc(-c2nn(-c3ccccc3)cc2CSC(=N)N)cc1 | 58.1% (active)
7 | Nc1cccc2c1C(=O)N(Cc1nnc(-c3ccccc3Br)o1)C2=O | 100% (active)
8 | CC(Oc1ccc(Cl)cc1)C(=O)OCC(=O)Nc1ncc(Cl)cc1Cl (centres undefined) | 30.3%
9 | CSc1nc(N)c(C#N)c(-c2ccccc2Cl)c1C#N | 58.5% (active)
10 | CCC(C(=O)Nc1ccc(C(C)C)cc1)c1ccccc1 (centres undefined) | 114% (active)
11 | Cc1cc2nc3c(=O)[nH]c(=O)nc-3n(C[C@H](O)[C@H](O)[C@H](O)CO)c2cc1C | 121% (active)
12 | O=C(Nc1ccncc1)Nc1ccc(F)cc1 | 83.6% (active)
13 | O=c1cnnc(Nc2ccccc2)[nH]1 | 80.2% (active)
14 | O=C(Nc1ccc(Cl)cc1)N1CCc2[nH]c3ccccc3c2C1 | 21.7%
15 | c1ccc2c(c1)OCC(CNc1ncnc3nc[nH]c13)O2 (centres undefined) | 210% (active)
16 | Cn1c(=O)c(=O)n(C)c2cc(S(=O)(=O)NCCc3ccccc3)ccc21 | 98.3% (active)
17 | C#CCOc1ccc(/C=C2/C(=O)NN(c3ccccc3)C2=O)cc1OC | 88% (active)
18 | CCCCCc1c(-c2cccc(Br)c2)ncn1CCc1ccccc1OC | 37.5% (active)
19 | CCCn1c(O)c(CN2CCCC(C)C2)c(C)c(C#N)c1=O (centres undefined) | 85% (active)
20 | c1ccc(C2CNCc3c2ccc2ccccc32)cc1 (centres undefined) | 88.2% (active)
21 | O=Cc1c(NCCc2cccc(F)c2)c2ccccc2[nH]c1=O | 78.3% (active)
22 | c1ccc2c(c1)C(=NC1CCCCC1)NC2=NC1CCCCC1 | 90.4% (active)
23 | O=C(O)C1C2C=CC(O2)C1C(=O)NCCc1cccc(Cl)c1 (centres undefined) | 101% (active)

Row | Compound | activation
24 | O=C1CCCC(O)=C1C=NCCc1ccccc1 | 74.5% (active)
25 | c1ccc(-c2csc(N3CCc4ccccc4C3)n2)cc1 | 81.8% (active)
26 | S=C(Nc1ccc(Br)cc1)NC1CCN(Cc2ccccc2)CC1 | 62.4% (active)
27 | COc1ccc(C(=O)NNC(=S)NC(=O)c2ccccc2)cc1 | 127% (active)
28 | S=C(NCCc1ccccc1)N1CCn2cccc2C1c1ccncc1 (centres undefined) | 95% (active)
29 | O=C1C=C(c2ccc(Cl)cc2)C(=O)N1Nc1ccccc1 | 58.5% (active)
30 | CCCCC(=O)NNC(=S)NC(=O)C(c1ccccc1)c1ccccc1 | 152% (active)
31 | NC(=O)C1=C[C@H](c2csc3ccccc23)C[C@H](OCc2ccc(CO)cc2)O1 | 58.4% (active)
32 | CCCC1CCC(=NNC(=S)NCCc2ccccc2)CC1 (centres undefined) | 73.7% (active)
33 | CCOC(=O)Cc1csc(NC(=O)Nc2ccccc2)n1 | 60.1% (active)
34 | Cc1ccc(NC(=O)CCN2CCc3ccccc3C2)cc1 | 88.5% (active)
35 | O=C(NCCc1ccccc1)/C(=C\c1ccc([N+](=O)[O-])cc1)NC(=O)c1ccccc1 | 34.4%
36 | CC(Oc1ccc2ccccc2c1)C(=O)NNC(=S)NC(=O)c1ccco1 (centres undefined) | 76% (active)
37 | O=C(CSc1nc(-c2ccco2)cc(C(F)(F)F)n1)NCc1cccs1 | -0.49%
38 | CCCCCC(=O)NC(=S)NNC(=O)c1ccc([N+](=O)[O-])cc1 | 113% (active)
39 | Oc1ccc2ccc3cccc[n+]3c2c1 | 60.5% (active)
40 | O=C(Nc1ccc(F)cc1)Nc1nnc([C@H]2C[C@H](O)[C@@H](CO)O2)s1 | 52.9% (active)
41 | Nc1c(NCCc2ccccc2)c2ccccc2oc1=O | 70.5% (active)
42 | CCCCCc1c(Cc2ccccc2)ncn1CCc1ccccc1OC | 84.3% (active)
43 | CC(=O)Oc1ccc(Cn2c(C)c(C(=O)NCc3ccc(C#N)cc3)sc2=O)cc1 | 113% (active)
44 | CCCSc1nc2c(c(=O)n(C)c(=O)n2C)n1Cc1ccc(C)cc1 | 61% (active)
45 | O=C(NNC(=S)NC(=O)c1cn(-c2ccccc2)nc1-c1ccccc1)c1ccncc1 | 103% (active)
46 | CN(C)CCCN(C(=O)c1ccc(S(=O)(=O)N2CCCCCC2)cc1)c1nc2ccc(Br)cc2s1 | 44% (active)

Row | Compound | activation
47 | CCOc1ccc(Br)cc1CSC(=N)N | 73.8% (active)
48 | Cc1ccn2c(=O)c(C(=O)NCCC3=CCCCC3)c(O)nc2c1 | 106% (active)
49 | O=C(COC(=O)Cc1ccccc1F)NCCc1ccccc1 | 73% (active)
50 | O=C(Nc1cccc(NC(=O)c2ccc(Br)cc2)c1)c1ccccc1 | 5.69%
51 | N#Cc1ccc(OCCCN2CCC(C(O)(c3ccccc3)c3ccccc3)CC2)c(F)c1 | 36.6%
52 | CCCc1cc(C(=O)Nc2ccc(C(=O)OC)cc2)cs1 | 1.29%
53 | Cc1ccc(S(=O)(=O)N(CC(=O)N2CCc3ccccc3C2)c2cccc(Cl)c2)cc1 | 56.1% (active)
54 | O=C(/C=C/[C@H]1O[C@@H](n2cnc3c(NC(=O)c4ccccc4)ncnc32)[C@H](O)[C@@H]1O)NCc1ccccc1 | 0.79%
55 | O=C(N[C@H](C(=O)N1CCC[C@H]1C(=O)NCCc1ccccc1Cl)c1ccccc1)c1ccccc1 | 83.6% (active)
56 | c1ccc(Nc2nc(N3CCOCC3)c3ccccc3n2)cc1 | 93.8% (active)
57 | COc1ccc(C(=O)NC(=S)NNC(=O)c2c(-c3ccccc3)noc2C)cc1 | 93% (active)
58 | COc1cc(OC)cc(C(=O)N[C@H](C(=O)OCC(=O)NC(C)c2ccccc2)C(C)C)c1 (some centres undefined) | 41.1% (active)
59 | CCCCc1c(-c2ccc(Br)cc2)ncn1CCc1ccccc1OC | 68.2% (active)
60 | Cc1c(CNCCc2ccccc2)c(C(=O)O)c(C)n1-c1ccccc1 | 88.8% (active)
61 | COc1cc(OC)c(-n2cc(-c3ccc(Cl)cc3)[nH]c2=O)cc1Cl | 117% (active)
62 | Nc1nnn(CC(=O)N/N=C/c2ccccc2)n1 | 61.6% (active)
63 | Fc1ccc(NC(=S)N2CCc3[nH]c4ccccc4c3C2)cc1 | 32.8%
64 | C[C@H](NC(=O)c1ccccc1)C(=O)OCC(=O)c1c[nH]c2ccccc12 | 79.6% (active)
65 | OC(CNCCc1ccc(Cl)cc1Cl)COc1ccccc1 (centres undefined) | 87.4% (active)
66 | Cc1ccc(Cl)cc1N1CCN(C(=O)c2cccc3c(=O)c(C)c(-c4ccccc4)oc23)CC1 | 113% (active)
67 | COc1ccc2cc(-c3[nH]ncc3CNCCn3nc(C)cc3C)ccc2c1 | 57.6% (active)
68 | Cc1cc(=O)oc2c(C)c(OCC(=O)NCCN3CCOCC3)ccc12 | 2.28%
69 | COc1ccc(OC)c(C(c2nnnn2C(C)(C)C)N2CCc3ccccc3C2)c1 (centres undefined) | 66.7% (active)

Row | Compound | activation
70 | CCC(c1nnnn1Cc1ccco1)N(CCc1ccccc1)Cc1cc2ccc(OC)cc2[nH]c1=O (centres undefined) | 30.9%
71 | CCc1c(-c2ccccc2OC)ncn1CCc1ccccc1OC | 82.6% (active)
72 | COc1ccc(C(=O)NC(=S)NNC(=O)CCc2ccccc2)cc1 | 115% (active)
73 | Cc1cc(C)c2cc(C#N)c(N3CCNCC3)nc2c1 | 90.6% (active)
74 | O=C(CCCN=C1NS(=O)(=O)c2ccccc21)OCC(=O)c1ccc(F)c(F)c1 | 83.8% (active)
75 | CN(C)c1ccc(/C=C2\NC(=S)N(Cc3ccccc3)C2=O)cc1 | 51.1% (active)
76 | Cc1onc(-c2ccccc2)c1C(=O)NNC(=S)NC(=O)c1ccc(F)cc1 | 127% (active)
77 | NC(c1ccccc1)c1csc(NC(=O)Nc2cccc(C(F)(F)F)c2)n1 (centres undefined) | 61.4% (active)
78 | Nc1nonc1-n1nnc(C(=O)N/N=C/c2ccc(Cl)cc2)c1-c1ccc2c(c1)OCO2 | 142% (active)
79 | CCCCCCCCCCOC(=O)Cn1c(COc2ccc(C)cc2)[n+](C)c2ccccc21 | 109% (active)
80 | CCCCc1c(-c2ccc(Cl)cc2)ncn1CCc1ccccc1OC | 81% (active)
81 | Cc1cccc(NC(=O)C(C)N2C(=O)C3C4CC(C(Br)C4Br)C3C2=O)c1 (centres undefined) | 33.9%
82 | COCCCn1c(Cc2csc(Nc3cccc(Cl)c3)n2)nnc1SCC(=O)OC1CCCCC1 | -1.89%
83 | COc1ccc(NC(=O)C(=O)NCC(c2ccco2)N2CCc3ccccc3C2)cc1 (centres undefined) | 40.5% (active)
84 | CC(C)(C)CC(=O)Nc1nc(C(N)Cc2ccc(C(F)(F)F)cc2)cs1 (centres undefined) | 99% (active)
85 | O=C(NCCc1ccccc1)C(=O)NCC1OCCN1S(=O)(=O)c1cccs1 (centres undefined) | 70.4% (active)
86 | CCN(CC)c1ccc2oc(=O)c(C)nc2c1 | 34.1%
87 | O=C(c1noc2c1CCCC2)N1CCc2ccccc2C1 | 68% (active)
88 | COc1ccc2c(c1)OC(O)(C(F)(F)C(F)F)CC2=O (centres undefined) | 38.7% (active)
89 | COc1cccc(N(CC(=O)N2CCc3ccccc3C2)S(C)(=O)=O)c1 | 63.4% (active)
90 | CN(C)CCCN(C(=O)c1ccc(S(=O)(=O)N2CCCc3ccccc32)cc1)c1nc2ccc(F)cc2s1 | 62.2% (active)
91 | Nc1cc(OC(=O)c2ccccc2Br)nn1S(=O)(=O)c1ccccc1 | 59.1% (active)
92 | O=C1CCCN2N=C(SCC(=O)Nc3ccc(Br)cc3)SC2=N1 | 55.6% (active)

Row | Compound | activation
93 | COc1ccc(CC(N)c2csc(NC(=O)Cc3ccccc3)n2)cc1 (centres undefined) | 57.8% (active)
94 | CCCc1ccc(OCC(=O)NNC(=S)NC(=O)c2ccco2)cc1 | 93.8% (active)
95 | CCCCOc1ccc(CSC(=N)N)cc1[N+](=O)[O-] | 48% (active)
96 | CN(C(=O)CN(CCO)CC(=O)N(C)C(C)(C)Cc1ccccc1)C(C)(C)Cc1ccccc1 | 101% (active)
97 | Cc1ccc(Sc2cc(N3CCOCC3)nc(-c3ccccc3)n2)cc1 | 19.1%
98 | CCCCCc1c(-c2ccc(OC)c(OC)c2)ncn1CCc1ccccc1OC | 98.3% (active)
99 | Cc1ccccc1-c1nc(CS(=O)(=O)CC(=O)N2CCc3ccccc3C2)c(C)o1 | 68.7% (active)
100 | COc1cccc(-c2cnc(OC(C)(C)C)nc2OC(C)(C)C)c1 | 38.6% (active)
101 | Cc1ccc(O)c(NC(=S)NC(=O)COc2ccc(Br)cc2)c1 | 129% (active)
102 | S=C(NCCCc1cnc[nH]1)NCCCN(Cc1ccc(Cl)c(Cl)c1)c1ccc(Br)cn1 | 58% (active)
103 | NC(Cc1ccccc1)c1csc(Nc2cc(Oc3ccccc3)ncn2)n1 (centres undefined) | 87% (active)
104 | CC(NC(=O)c1cc(-c2ccccc2)on1)c1ccccc1 (centres undefined) | 66.5% (active)
105 | COc1ccc(C(=O)CN2C(=O)NC(C)(c3ccc(C)cc3)C2=O)cc1OC (centres undefined) | 46.6% (active)
106 | O=C(Nc1ccccc1)Nc1nnc(COc2ccccc2F)s1 | 71.7% (active)
107 | O=C(Cc1ccc(Cl)cc1)NC(=S)Nc1ccccc1O | 134% (active)
108 | COc1ccc(C(N)c2csc(NC(=O)Nc3cccc(C(F)(F)F)c3)n2)cc1 (centres undefined) | 45.9% (active)
109 | CC(=O)Nc1ccccc1Sc1ccc2c3c(cccc13)C(=O)N(c1ccc(C)cc1)C2=O | -2.82%
110 | COC(=O)c1[nH]c2cccc(C)c2c1NC(=O)CN1CCCc2ccccc21 | 68.9% (active)
111 | CCc1ccccc1S(=O)(=O)Cc1ccc(C(=O)NCCc2ccccc2)o1 | 78.3% (active)
112 | NC[C@H](Cc1ccccc1)NCCc1cc(C(F)(F)F)cc(C(F)(F)F)c1 | 55.9% (active)
113 | Nc1c(C(=O)c2cccs2)sc2nsc(SCCN3CCCCC3)c12 | 85% (active)
114 | CCC(c1nnnn1Cc1ccco1)N(CCc1ccccc1)Cc1cc2cccc(C)c2[nH]c1=O (centres undefined) | 50.2% (active)
